In ChEMBL document CHEMBL2157885, “Synthesis of 1,5-diarylhaloimidazole analogs and their inhibitory activities against PGE₂ production from LPS-treated RAW 264.7 cells” (Bioorg Med Chem, 2012):

System: RAW264.7
Assay: Cytotoxicity against LPS-stimulated mouse RAW264.7 cells by MTT assay
Assay type: cell-based
Conditions: not given
How it was run: (§1)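 Viability of ATCC RAW 264.7 cells, grown in DMEM with 10% FBS and 1% antibiotics at 37 °C under 5% CO₂, read by MTT assay with or without LPS at the compound concentrations used for the PGE₂ assay.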

| SMILES | Activity |
| --- | --- |
| CS(=O)(=O)c1ccc(-c2c(Br)ncn2-c2ccc(F)c(F)c2)cc1 | Non-toxic |
| CS(=O)(=O)c1ccc(-c2c(Cl)ncn2-c2ccc(F)c(F)c2)cc1 | Non-toxic |
| CS(=O)(=O)c1ccc(-c2cnc(Cl)n2-c2ccc(F)cc2F)cc1 | Non-toxic |
| CS(=O)(=O)c1ccc(-c2cnc(Br)n2-c2ccc(F)c(F)c2)cc1 | Non-toxic |
| CS(=O)(=O)c1ccc(-c2c(Cl)nc(Cl)n2-c2ccc(F)c(F)c2)cc1 | Non-toxic |
| CS(=O)(=O)c1ccc(-c2c(Cl)nc(Cl)n2-c2ccc(F)cc2F)cc1 | Non-toxic |
| CS(=O)(=O)c1ccc(-c2cncn2-c2ccc(F)c(F)c2)cc1 | Non-toxic |
| CS(=O)(=O)c1ccc(-c2cnc(I)n2-c2ccc(F)c(F)c2)cc1 | Non-toxic |
| CS(=O)(=O)c1ccc(-c2c(Br)nc(Br)n2-c2ccc(F)cc2F)cc1 | Non-toxic |
| CS(=O)(=O)c1ccc(-c2cncn2-c2ccc(F)cc2F)cc1 | Non-toxic |

System: RAW264.7
Assay: Cytotoxicity against mouse RAW264.7 cells by MTT assay
Assay type: cell-based
Conditions: not given
How it was run: as §1

| SMILES | Activity |
| --- | --- |
| CS(=O)(=O)c1ccc(-c2c(Br)ncn2-c2ccc(F)c(F)c2)cc1 | Non-toxic |
| CS(=O)(=O)c1ccc(-c2c(Cl)ncn2-c2ccc(F)c(F)c2)cc1 | Non-toxic |
| CS(=O)(=O)c1ccc(-c2cnc(Cl)n2-c2ccc(F)cc2F)cc1 | Non-toxic |
| CS(=O)(=O)c1ccc(-c2cnc(Br)n2-c2ccc(F)c(F)c2)cc1 | Non-toxic |
| CS(=O)(=O)c1ccc(-c2c(Cl)nc(Cl)n2-c2ccc(F)c(F)c2)cc1 | Non-toxic |
| CS(=O)(=O)c1ccc(-c2c(Cl)nc(Cl)n2-c2ccc(F)cc2F)cc1 | Non-toxic |
| CS(=O)(=O)c1ccc(-c2cncn2-c2ccc(F)c(F)c2)cc1 | Non-toxic |
| CS(=O)(=O)c1ccc(-c2cnc(I)n2-c2ccc(F)c(F)c2)cc1 | Non-toxic |
| CS(=O)(=O)c1ccc(-c2c(Br)nc(Br)n2-c2ccc(F)cc2F)cc1 | Non-toxic |
| CS(=O)(=O)c1ccc(-c2cncn2-c2ccc(F)cc2F)cc1 | Non-toxic |

Molecular target: T1, Prostaglandin G/H synthase 2 (Mus musculus, UniProt Q05769)
T1 sequence (Q05769 whole entry): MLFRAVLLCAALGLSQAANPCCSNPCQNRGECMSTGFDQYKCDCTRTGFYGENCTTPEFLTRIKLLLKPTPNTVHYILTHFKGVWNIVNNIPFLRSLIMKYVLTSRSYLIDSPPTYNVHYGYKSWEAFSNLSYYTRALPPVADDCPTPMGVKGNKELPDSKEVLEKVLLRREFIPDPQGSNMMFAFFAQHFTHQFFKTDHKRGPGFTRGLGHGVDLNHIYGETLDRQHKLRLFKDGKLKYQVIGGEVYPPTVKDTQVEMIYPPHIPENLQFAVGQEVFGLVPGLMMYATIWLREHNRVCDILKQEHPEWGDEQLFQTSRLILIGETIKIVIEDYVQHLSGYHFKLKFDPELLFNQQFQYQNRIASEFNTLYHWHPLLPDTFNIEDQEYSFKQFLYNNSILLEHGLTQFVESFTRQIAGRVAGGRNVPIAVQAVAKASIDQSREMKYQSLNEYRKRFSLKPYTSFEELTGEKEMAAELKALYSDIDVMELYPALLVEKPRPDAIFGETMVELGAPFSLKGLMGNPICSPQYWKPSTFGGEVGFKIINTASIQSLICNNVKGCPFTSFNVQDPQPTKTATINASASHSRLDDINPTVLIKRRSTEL
Assay: Inhibition of COX-2-induced PGE2 production in LPS-stimulated mouse Raw 264.7 cells preincubated for 1 hr before LPS challenge measured after 24 hrs by ELISA
Conditions: not given
How it was run: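 RAW 264.7 cells (ATCC), cultured in DMEM with 10% FBS and 1% antibiotics at 37 °C under 5% CO₂, seeded at 2 × 10⁵ cells/well. 1 h compound pre-incubation preceded LPS addition and 24 h incubation. Medium PGE₂ quantified by ELISA; IC₅₀ reported from inhibition relative to basal and LPS-only controls.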

| SMILES | IC50 |
| --- | --- |
| CS(=O)(=O)c1ccc(-c2cnc(Br)n2-c2ccc(F)c(F)c2)cc1 | 580 nM |
| CS(=O)(=O)c1ccc(-c2c(Cl)nc(Cl)n2-c2ccc(F)cc2F)cc1 | 550 nM |
| CS(=O)(=O)c1ccc(-c2cncn2-c2ccc(F)cc2F)cc1 | 6520 nM |

Molecular target: T2, Prostaglandin G/H synthase 2 (Mus musculus) (UniProt Q05769)
T2 sequence (whole entry): T1 sequence (Q05769 whole entry)
Assay: Inhibition of COX-2-induced PGE2 production in LPS-stimulated mouse Raw 264.7 cells at 10 uM preincubated for 1 hr before LPS challenge measured after 24 hrs by ELISA
Conditions: not given
How it was run: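 ATCC RAW 264.7 cells in DMEM with 10% FBS and 1% antibiotics, 37 °C, 5% CO₂, seeded at 2 × 10⁵ cells/well. Compound pre-incubated 1 h, then LPS added, 24 h further. PGE₂ in medium measured by ELISA. % inhibition = 100 × [1 − (treated + LPS − basal)/(LPS only − basal)]. Arithmetic means, n = 3.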

| SMILES | inhibition |
| --- | --- |
| CS(=O)(=O)c1ccc(-c2c(Br)ncn2-c2ccc(F)c(F)c2)cc1 | 7% |
| CS(=O)(=O)c1ccc(-c2c(Cl)ncn2-c2ccc(F)c(F)c2)cc1 | 56% |
| CS(=O)(=O)c1ccc(-c2cnc(Cl)n2-c2ccc(F)cc2F)cc1 | 42% |
| CS(=O)(=O)c1ccc(-c2cnc(Br)n2-c2ccc(F)c(F)c2)cc1 | 99% |
| CS(=O)(=O)c1ccc(-c2c(Cl)nc(Cl)n2-c2ccc(F)c(F)c2)cc1 | 81% |
| CS(=O)(=O)c1ccc(-c2c(Cl)nc(Cl)n2-c2ccc(F)cc2F)cc1 | 98% |
| CS(=O)(=O)c1ccc(-c2cnc(I)n2-c2ccc(F)c(F)c2)cc1 | 90% |
| CS(=O)(=O)c1ccc(-c2c(Br)nc(Br)n2-c2ccc(F)cc2F)cc1 | 15% |
| CS(=O)(=O)c1ccc(-c2cncn2-c2ccc(F)cc2F)cc1 | 84% |

System: not listed separately
Assay: Lipophilicity, log P of the compound
Assay type: physicochemical
Conditions: octanol/water

| SMILES | logP |
| --- | --- |
| CS(=O)(=O)c1ccc(-c2c(Br)ncn2-c2ccc(F)c(F)c2)cc1 | 3.72 |
| CS(=O)(=O)c1ccc(-c2cnc(Br)n2-c2ccc(F)c(F)c2)cc1 | 3.7 |
| CS(=O)(=O)c1ccc(-c2c(Cl)nc(Cl)n2-c2ccc(F)c(F)c2)cc1 | 4.44 |
| CS(=O)(=O)c1ccc(-c2c(Cl)nc(Cl)n2-c2ccc(F)cc2F)cc1 | 3.64 |
| CS(=O)(=O)c1ccc(-c2cnc(I)n2-c2ccc(F)c(F)c2)cc1 | 3.88 |
| CS(=O)(=O)c1ccc(-c2c(Br)nc(Br)n2-c2ccc(F)cc2F)cc1 | 4.64 |

System: not listed separately
Assay: Dissociation constant, pKa of the compound
Assay type: physicochemical
Conditions: not given

| SMILES | pKa |
| --- | --- |
| CS(=O)(=O)c1ccc(-c2cnc(Br)n2-c2ccc(F)c(F)c2)cc1 | 4.05 |
| CS(=O)(=O)c1ccc(-c2c(Cl)nc(Cl)n2-c2ccc(F)cc2F)cc1 | 1.07 |
